Compounds with a hit are over-represented: about 1.6% of the library has one in this group of screens.
TLR4-MyD88 BLA – inhibitors of human TLR4-MyD88 binding | HeLa CL3-4 TLR4/MyD88 BLA complementation, FRET ratio | inhibition, % at 8.4 µM | O00206+Q99836 | AID 861 | 0.18% of 200,000 active; in the data active means inhibition above about 25%;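 further: 0% = vehicle and 100% = reference inhibitor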
SR-BI DiI inh – mouse SR-BI HDL lipid transfer inhibition | ldlA[mSR-BI] CHO cells, DiI-HDL uptake fluorescence, 3 h | inhibition, % at 12.5 µM | 0.96% of 320,000 active | AID 488896;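 active means mean replicate inhibition of at least 70% and a set share of replicates each scoring 70 or more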;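 further: 0% = median of neutral control wells and 100% = median of positive control wells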
Hep lipid drop – hepatic lipid droplet formation modulation | AID 1656 | 0.4% of 240,000 active | AML12 mouse hepatocytes, oleate lipid droplets, BODIPY imaging | inhibition, % at 6.5 µM;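 active means lipid droplet intensity inhibited by at least 50%, with more than 500 cells counted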
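Assay system: AML12 mouse liver cells | Compound: 6.5 µM single-point dosing | Schedule: Overnight exposure | Technique: Fluorescence imaging, 20x objective, two fields per well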
SR-BI DiI-HDL act – activators of SR-BI mediated HDL lipid uptake. CHO ldlA[mSR-BI] cells, DiI-HDL uptake fluorescence, 3 h; 100 = double the neutral-control signal. activation, % at 12.5 µM. 0.096% of 320,000 active;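 active means mean replicate activation of at least 60% and every replicate at or above 60%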;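 further: 0% = median plate neutral-control signal and 100% = twice that signal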
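Test system: SR-BI-overexpressing, LDLR-lacking CHO cells; Also added: labelled HDL, 10 µg/mL; Measured by: bottom-read cell fluorescence after medium removal, ex 550/em 595 nm; Timing: 3 h uptake period with compound, 37 °C; Buffer or medium: F12, 0.5% BSA, 25 mM HEPES; Doses: single compound concentration, delivered by pin transfer.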
NOD2 RIPK2 PPI – blocks binding of human NOD2 to RIPK2; inhibition, % at 4.98 µM; CHO BLA complementation NOD2-RIPK2, CCF4 ratio; AID 624267; 0.38% of 360,000 active; in the data active means inhibition above about 21%;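 further: 0% = vehicle only and 100% = reference blocker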
Target sequence (O43353 whole entry, looked up): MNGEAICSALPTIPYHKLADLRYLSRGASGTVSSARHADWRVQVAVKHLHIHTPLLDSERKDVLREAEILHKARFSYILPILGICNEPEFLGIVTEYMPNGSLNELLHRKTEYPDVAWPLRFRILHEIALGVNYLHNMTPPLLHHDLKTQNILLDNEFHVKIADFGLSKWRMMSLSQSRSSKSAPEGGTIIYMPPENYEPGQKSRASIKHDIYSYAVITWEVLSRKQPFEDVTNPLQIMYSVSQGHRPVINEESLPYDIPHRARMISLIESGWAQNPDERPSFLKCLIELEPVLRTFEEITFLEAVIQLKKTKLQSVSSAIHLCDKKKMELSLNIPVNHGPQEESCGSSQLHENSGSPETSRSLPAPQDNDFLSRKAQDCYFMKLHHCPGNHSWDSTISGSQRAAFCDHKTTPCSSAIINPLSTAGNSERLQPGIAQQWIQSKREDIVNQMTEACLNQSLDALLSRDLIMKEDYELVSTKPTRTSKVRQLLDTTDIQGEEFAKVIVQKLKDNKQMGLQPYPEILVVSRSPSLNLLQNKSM
TLR9-MyD88 inh – blocks human TLR9 binding to MyD88; AID 504734; 0.21% of 340,000 active; Q9NR96+Q99836; CHO BLA complementation TLR9-MyD88, CCF4 FRET ratio; inhibition, % at 4.98 µM;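 active means inhibition above the mean over all tested compounds plus 3 SD, cut at about 21% in these data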;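 further: 0% = DMSO only wells and 100% = clavulanate BLA inhibitor control wells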
* marks the source's active call; other numbers are inactive results; ? = inconclusive; · = not tested or not shown.

SMILES	TLR4-MyD88 BLA	SR-BI DiI inh	Hep lipid drop	SR-BI DiI-HDL act	NOD2 RIPK2 PPI	TLR9-MyD88 inh
COc1ccccc1C(=O)NNC(=O)c1cc2ccccc2cc1O	·	·	·	·	3.3	0.5
O=C(c1cccc(-n2cnnn2)c1)N1CCOCC1	-2.7	2.9	5.9	-2.9	-7.2	0.5
Cc1nn2c(NC(C)C)c3c(nc2c1-c1ccccc1)CCC3	·	-104.2	14.1	104.2*	-9.0	-11.2
N#Cc1ccc2c(c1)nnn2-c1ccccc1	·	·	·	·	-14.8	·
C=C1C(=O)CC2=C1[C@](Cc1ccc(F)cc1)(C(=O)OC)N(C(=O)c1ccccc1)C2	·	·	·	·	-0.1	·
COc1cccc(OCC(=O)Nc2cc(Cl)ccc2Oc2ccccc2)c1	-5.1	87.1*	-12.7	-87.1	-3.0	1.5
Cc1nn(-c2ccccc2)c(C)c1C(=O)OCC(=O)Nc1ccccc1Cl	·	·	·	·	-6.7	5.4
COc1cc(/C=C2\CCCc3c2nc2ccccc2c3C(=O)O)cc(OC)c1O	·	-230.5	-5.5	230.5*	-4.3	3.9
N#C/C(=C/C1=C(N2CCOCC2)C(=C/c2ccc(Cl)cc2Cl)/CC1)C(=O)Nc1ccccc1F	·	74.1*	·	-74.1	-11.8	-9.6
CCNC1=C(Cl)C(=O)c2ccccc2C1=O	13.8	-1.3	3.1	24.7	6.4	-3.1
Cc1ccc(S(=O)(=O)NCc2ccccc2)cc1C(=O)NCc1ccncc1	·	·	·	·	0.9	-7.3
CC(C)Oc1ccc(N2CC(C(=O)Nc3ccccc3C(=O)NC3CC3)CC2=O)cc1 (stereo unspecified)	·	22.2	·	-22.2	-10.3	-2.8
CCN(CC)C(=O)c1sc2nc(-c3cccs3)cc(-c3ccc(Cl)cc3)c2c1N	6.8	55.1	·	-55.1	-9.0	18.3
Cc1ccc(C(=O)NCC(=O)N(C)CC(=O)Nc2c(Cl)cccc2Cl)s1	·	-10.4	·	10.4	2.1	3.0
COc1ccc(-c2[nH]ncc2N=Nc2cc(C)cc(C)c2)cc1	-6.0	83.6*	8.7	-83.6	10.9	-2.0
COc1ccccc1NC(=O)Nc1nc(CC(=O)Nc2ccc(OC)c(OC)c2)cs1	·	82.3*	·	-82.3	-0.2	3.9
CCCC(=O)Nc1ccc(C(=O)Nc2cccc(OC)c2)cc1	-9.0	74.4*	22.6	-74.4	-4.0	-2.2
CC(=O)Nc1ccc(N(C(=O)Cc2cccs2)C(C(=O)NC2CCCC2)c2ccncc2)cc1 (stereo unspecified)	·	-10.5	-1.9	10.5	-2.3	-2.1
CCN(CC)S(=O)(=O)c1cc(NC(=O)c2ccc(Br)s2)ccc1C	-10.7	75.1*	-7.7	-75.1	-2.4	0.1
Cc1cc(Br)c(OCc2ccc(C(=O)N/N=C/c3ccc[nH]3)cc2)c(Br)c1	·	91.4*	·	-91.4	2.0	-3.9
CN(C)c1ccc(-c2ccnc3c2CC(C)(C(=O)NCCc2ccccc2)O3)cc1 (stereo unspecified)	·	·	·	·	-1.9	·
COc1ccc(C(=O)Nc2cccc(/C(C)=N\NC(=O)c3ccoc3C)c2)cc1OC	·	?	1.9	-73.6	-13.1	-8.5
Cc1ccccc1Nc1nnc(SCc2cc([N+](=O)[O-])cc3c2OCOC3)s1	-11.5	35.4	37.8	-35.4	2.5	-3.9
Cn1cccc1C1Nc2ccccc2NC2=C1C(=O)CC(C)(C)C2 (stereo unspecified)	4.1	-9.2	7.2	9.2	10.3	-0.1
CCN(CC)c1ccc(/C=N/Nc2nc3ccccc3[nH]2)c(O)c1	-4.7	113.7*	9.4	-113.6	7.6	-4.7
C/C(=N\NC(=O)c1ccc(CN2CCc3ccccc3C2)cc1)c1ccccc1O	0.8	108.7*	-2.2	-108.7	11.2	0.7
COc1ccc(/C=N/Nc2nc(Nc3ccccc3)nc(N3CCCCC3)n2)c(OC)c1	1.2	89.2*	-27.0	-89.2	0.4	-12.9
Cc1cc(Br)cn2c(CC(C)(C)C)c(C3CCCCC3)nc12	·	·	·	·	1.2	·
COc1cccc(OC)c1C(=O)Nc1ccc(C(=O)NCc2ccccc2)cc1	·	18.1	-0.4	-18.1	3.2	-5.5

Compound activity (PubChem)
